Data set [1] has as its system Hepatitis C virus. The experiment in a line: Antiviral activity against HCV in human Huh-luc/neo7 cells after 72 hrs by luciferase reporter gene assay. The format is functional, organism-based, Hepacivirus hominis. The essentials: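 Huh7 cells persistently carrying full-genome HCV replicon treated with compound (e.g., 0, 1, 5, 25, 125 µM) for 72 h; replicon translation/replication read as firefly luciferase activity; EC50 from dose-response.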
(In general: A reporter such as luciferase makes a cellular process visible.)

Data set [2] in a line: Cytotoxicity against human HuH7 cells expressing luc/neo after 72 hrs by MTT assay. The data set is classed as cell-based, Huh-7. A general note: Tetrazolium assays rely on reduction of a dye to a coloured formazan, in cell work by metabolically active cells.
Data set [3] can be described thus: Selectivity index, ratio of CC50 for human Huh-luc/neo7 cells to EC50 for HCV.
The test system of data set [4] is RD. The data set can be described thus: Cytotoxicity against human RD cells assessed as morphological changes incubated at 125 uM for 72 hrs and at 250 uM for 7 hrs by Hoechst 33342 staining-based fluorescence microscopy. The data set is classed as cell-based. Summed up: (§1)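 RD cells incubated 72 h at 125 µM, then 7 h more at 250 µM (time of PV reproduction cycle); monolayer density by light transmission imaging and nuclear morphology by fluorescence microscopy after Hoechst 33342 DNA staining, compared with untreated controls.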

Data set [5] has as its system Enterovirus C. The data set can be described thus: Antiviral activity against poliovirus infected in human RD cells assessed as nuclear alteration pretreated at 125 uM for 72 hrs followed by viral infection and compound treatment at 250 uM for 7 hrs by Hoechst 33342 staining-based fluorescence microscopy. The format is functional, cell-based. The essentials: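 RD cells were pretreated with compound for 72 h at 125, then infected with poliovirus at an MOI of ~20 or ~600 PFU/cell and held at 250 for 7 h. Nuclear DNA was stained with Hoechst33342, and nuclear alterations were scored by fluorescence microscopy right after infection or at 7 h.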

Data set [6] relates to Enterovirus C. The experiment in a line: Antiviral activity against poliovirus infected in human RD cells assessed as destruction of RD cell monolayer pretreated at 125 uM for 72 hrs followed by viral infection and compound treatment at 250 uM for 7 hrs by light microscopy. The data set is classed as functional, cell-based. The essentials:
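RD cells were pretreated with compound for 72 h at 125, then infected with poliovirus at an MOI of ~20 or ~600 PFU/cell and incubated at 250 for 7 h. The integrity of the cell monolayer was examined by light microscopy right after infection or at 7 h.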

Data set [7] deals with RD. The data set can be described thus: Cytotoxicity against human RD cells assessed as cell density incubated at 125 uM for 72 hrs and at 250 uM for 7 hrs by light transmission spectroscopy relative to vehicle-treated control. The format is cell-based. The essentials:
as §1

Each structure is given as a SMILES string. pEC50: −log10 of the molar value. Activity calls are given as the source filed them. The rule behind the calls is not given here.

One may read the pEC50 as the EC50 on a negative log10 scale, so that one unit is a factor of ten. A high value points to a low EC50. Broadly, the CC50 is the concentration giving 50% cytotoxicity.

In turn, `COCc1ccccc1C(=O)NO` gave a negative logarithm of the EC50 (pEC50) in data set [1] of 3.77. In data set [2], the CC50 at 72 h was over 1000 µM. Further, in data set [3], the “Ratio CC50/EC50” value is on record as over 6.
In the same order, the values of `O=C(NO)c1cccc(Cl)c1` are 5.00, 120 µM and 12.
In the same order, the values of `O=C(NO)c1ccccc1[N+](=O)[O-]` are 6.00, 55 µM and 55.
In data set [1], `Cc1ccc(C(=O)NO)c(Cl)c1` showed a pEC50 of 5.82. Further, the midpoint of cytotoxicity in data set [2], the CC50 at 72 h, lay at 140 µM. Besides, in data set [3], the “Ratio CC50/EC50” value came to 93.
In the same order, the values of `O=C(NO)c1ccccc1Cl` are 5.70, 330 µM and 165.
In turn, `CONC(=O)c1ccccc1O` gave a pEC50 in data set [1] of under 3.52. For the same compound, the cytotoxic concentration (CC50) at 72 h in data set [2] is over 800 µM.
`Cc1ccccc1C(=O)NO` showed a negative-log EC50 (pEC50) in data set [1] of 4.07. This compound displayed a CC50 at 72 h in data set [2] of 650 µM. Besides, the “Ratio CC50/EC50” value in data set [3] is recorded as 8.
In the same order, the values of `O=C(NO)c1cc([N+](=O)[O-])ccc1O` are 3.80, over 1000 µM and over 6.
In the same order, the values of `COc1ccc(C)cc1C(=O)NO` are 5.00, 800 µM and 80.
The like results for `O=C(NO)c1ccc(Cl)cc1Cl` were, in that order, 6.10, 140 µM and 175.
In data set [1], `COc1ccccc1C(N)=O` gave a negative-log EC50 (pEC50) of under 3.52. In addition, the half-maximal cytotoxic concentration (CC50) at 72 h in data set [2] is over 800 µM.
The like results for `CONC(=O)c1ccccc1` were, in that order, under 3.52 and over 800 µM.
`O=C(NO)c1ccc([N+](=O)[O-])cc1`: the pEC50 in data set [1] is 5.52. For the same compound, the CC50 at 72 h in data set [2] was 70 µM. The “Ratio CC50/EC50” value in data set [3] worked out at 23.
`CONC(=O)c1ccccc1OC` showed a negative logarithm of the EC50 (pEC50) in data set [1] of under 3.52. For the same compound, the CC50 at 72 h in data set [2] was over 800 µM.
The like results for `CN(O)C(=O)c1ccccc1` were, in that order, 4.19 and 400 µM.
In turn, `Cc1cc(Br)ccc1C(=O)NO` gave a negative-log EC50 (pEC50) in data set [1] of 6.30. The cytotoxic concentration (CC50) at 72 h in data set [2] is 120 µM. Besides, the “Ratio CC50/EC50” value in data set [3] worked out at 240.
Turning to `NC(=O)c1ccccc1O` [SALICYLAMIDE], in data set [1], the pEC50 is under 3.52. In data set [2], this compound displayed a CC50 at 72 h of over 800 µM.
In data set [1], `O=C(NO)c1cccc([N+](=O)[O-])c1` had a pEC50 of 5.30. Further, the half-maximal cytotoxic concentration (CC50) at 72 h in data set [2] came to 160 µM. Further, the “Ratio CC50/EC50” value in data set [3] is recorded as 32.
In the same order, the values of `COc1cccc(C(=O)NO)c1` are 4.15, 570 µM and 8.
The like results for `COc1cc(C)ccc1C(=O)NO` were, in that order, 4.82, 900 µM and 60.
In the same order, the values of `O=C(NO)c1ccc(Br)cc1` are 5.70, 25 µM and 13.
Regarding `COc1ccccc1C(=O)N(C)O`, the negative logarithm of the EC50 (pEC50) in data set [1] was under 3.52. For the same compound, the CC50 at 72 h in data set [2] was over 800 µM.
In the case of `O=C(NO)c1ccccc1OCCOc1ccccc1C(=O)NO`, the negative logarithm of the EC50 (pEC50) in data set [1] is 4.46. The same compound displayed a CC50 at 72 h in data set [2] of over 800 µM. Also, the “Ratio CC50/EC50” value in data set [3] is over 23.
In turn, `O=C(NO)c1cccc(Br)c1` gave a negative logarithm of the EC50 (pEC50) in data set [1] of 4.92. In data set [2], this compound gave a half-maximal cytotoxic concentration (CC50) at 72 h of 310 µM. Also, the “Ratio CC50/EC50” value in data set [3] came out at 26.
Turning to `Cc1cccc(C(=O)NO)c1`, in data set [1], the negative-log EC50 (pEC50) was 4.70. The 50% cytotoxic concentration (CC50) at 72 h in data set [2] came to 340 µM. Also, the “Ratio CC50/EC50” value in data set [3] is 17.
Regarding `COc1ccccc1/C(N)=N/O`, the pEC50 in data set [1] was under 3.52. For the same compound, in data set [2], the CC50 at 72 h is over 800 µM.
With `CN(O)C(=O)c1ccccc1O`, the negative-log EC50 (pEC50) in data set [1] is under 3.52. In data set [2], this compound came in with a half-maximal cytotoxic concentration (CC50) at 72 h of over 800 µM. The Activity entry in data set [4] and in data set [7] was “Non-toxic” throughout. Further, the outcome in data set [5] and in data set [6] was inactive.
Turning to `Cc1ccc(C(=O)NO)cc1`, the negative logarithm of the EC50 (pEC50) in data set [1] was 5.10. In data set [2], this compound gave a half-maximal cytotoxic concentration (CC50) at 72 h of 110 µM. Also, the “Ratio CC50/EC50” value in data set [3] was 14.
The like results for `COc1cccc(OC)c1C(=O)NO` were, in that order, 4.30, over 800 µM and over 16.
In the same order, the values of `COc1ccc([N+](=O)[O-])cc1C(=O)NO` are 5.52, 350 µM and 120.
The like results for `O=C(NO)c1ccc(Cl)cc1` were, in that order, 5.52, 55 µM and 18.
The compound `CCCCOc1ccccc1C(=O)NO` had a pEC50 in data set [1] of 5.00. The compound also displayed a CC50 at 72 h in data set [2] of 380 µM. In addition, in data set [3], the “Ratio CC50/EC50” value is on record as 38.
`N/C(=N\O)c1ccccc1O`: the negative-log EC50 (pEC50) in data set [1] was 3.85. For the same compound, the CC50 at 72 h in data set [2] worked out at 500 µM.
For the compound `O=C(NO)c1ccccc1F`, the pEC50 in data set [1] is 4.82. Besides, it took 300 µM to reach half-maximal cytotoxicity in data set [2] (CC50 at 72 h). Further, the “Ratio CC50/EC50” value in data set [3] was found to be 20.
The like results for `COc1ccc(C(=O)NO)cc1` were, in that order, 4.92, 180 µM and 15.
The like results for `O=C(NO)c1ccccc1Br` were, in that order, 5.52, 270 µM and 90.
In data set [1], `NC(=NO)c1ccccc1` [BENZAMIDOXIME] had a pEC50 of 3.57. This compound also had a CC50 at 72 h in data set [2] of over 800 µM.
